The record followed here is ChEMBL document CHEMBL2346564, “Synthesis and biological evaluation of nitric oxide releasing derivatives of 6-amino-3-n-butylphthalide as potential antiplatelet agents” (Bioorg Med Chem Lett, 2013).

A short description of data set [1]: Antiplatelet activity in rabbit platelet rich plasma assessed as inhibition of ADP-induced platelet aggregation at 0.1 mM incubated for 5 mins prior to ADP challenge measured after 5 mins by Born's turbidimetric method relative to control. The data set is classed as functional. Conditions: Oryctolagus cuniculus. The gist of the method:
(§1)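 Rabbit platelet-rich plasma, adjusted with platelet-poor plasma (centrifuged 3000 rpm, 10 min, room temperature) to 400–450 × 10⁹ platelets/L and used within 3 h of blood collection. PRP pre-incubated with vehicle or compound (0.1 mM) for 5 min at 37 °C, then ADP 10 μM added. Maximum aggregation rate recorded over 5 min by Born turbidimetry. Inhibition (%) = 100% − MAR(compound)/MAR(vehicle). Mean ± SD, n = 6.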

A short description of data set [2]: Induction of nitric oxide release in phosphate buffer assessed as nitrite level at 0.1 mM measured every 15 mins for 120 mins followed by every 30 mins for 180 mins by Griess assay. The data set is classed as physicochemical. As to conditions: 100 µM. The method, boiled down: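 Compound at 0.1 mM in phosphate buffer solution, kept at room temperature for 15–300 min. Sampled every 15 min up to 120 min, then every 30 min. Samples mixed with sulfanilamide and N-(1-naphthyl)ethylenediamine dihydrochloride and held 5–10 min at room temperature in the dark. Absorbance read at 540 nm and converted to nitrite (μmol/L) with a nitrite standard curve. Intra-group variation under 10%.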

Data set [3] has as its system Platelet. The experiment in a line: Ratio of compound activity to 6-amino 3-n-butylphthalide activity for inhibition of ADP-induced platelet aggregation in rabbit platelet rich plasma at 0.1 mM. The data set is classed as functional, Oryctolagus cuniculus.
A short description of data set [4]: Aqueous solubility of the compound in normal saline after 5 hrs by UV-spectrophotometric analysis. Conditions: normal saline (aqueous solubility, as described).
The nature of data set [5]: Antiplatelet activity in rabbit platelet rich plasma assessed as inhibition of ADP-induced platelet aggregation at 0.1 mM incubated for 5 mins prior to ADP challenge measured after 5 mins by Born's turbidimetric method in presence of hemoglobin relative to control. The data set is classed as functional. As to conditions: Oryctolagus cuniculus. The method, boiled down:
as §1

Data set [6] concerns Platelet. The experiment in a line: Ratio of compound activity to 3-n-butylphthalide activity for inhibition of ADP-induced platelet aggregation in rabbit platelet rich plasma at 0.1 mM. The data set is classed as functional, Oryctolagus cuniculus.

Converted amounts (≈) assume the structure as drawn.

The inhibition is the relative decrease from the control value, in per cent. As for `CCCCC1OC(=O)c2cc(N)ccc21` (configuration not stated), in data set [1], the inhibition at 100 µM was determined as 18.4%.

Consider `CCCCC1OC(=O)c2cc(NC(=O)CO[N+](=O)[O-])ccc21` (configuration not stated), for which the Activity in data set [2] worked out at 3.67 µmol/L. Further, the inhibition at 100 µM in data set [1] was determined as 22.2%.

As usually defined, the solubility is how much of the substance goes into solution per volume. For the molecule `CCCCC1OC(=O)c2cc(NC(=O)CCO[N+](=O)[O-])ccc21` (configuration not stated), the Ratio in the data set with Platelet [3] and in the data set on Platelet [6] was 2 each time. The same molecule displayed a solubility at 5 h in data set [4] of 1180 µM (≈ 380 µg/mL). In addition, the values for the inhibition at 100 µM in data set [5] and in data set [1] were 23.1% and 30.4%, respectively. The Activity in data set [2] was 12.88 µmol/L.

For the molecule `CCCCC1OC(=O)c2cc(NC(=O)CCCO[N+](=O)[O-])ccc21` (configuration not stated), the Activity in data set [2] came out at 7.1 µmol/L. In addition, the inhibition at 100 µM in data set [1] is 28.6%.

For `CCCCC1OC(=O)c2cc(NC(=O)c3ccccc3OCCO[N+](=O)[O-])ccc21` (configuration not stated), the Activity in data set [2] came out at 1.82 µmol/L. In addition, the inhibition at 100 µM in data set [1] turned out to be 15.2%.

Regarding `CCCCC1OC(=O)c2cc(NC(=O)c3ccc(OCCO[N+](=O)[O-])cc3)ccc21` (configuration not stated), the Activity in data set [2] was determined as 2.21 µmol/L. Further, the inhibition at 100 µM in data set [1] is 20%.

`CCCCC1OC(=O)c2cc(NC(=O)c3cccc(OCCO[N+](=O)[O-])c3)ccc21` (configuration not stated): in data set [2], the Activity was 6.82 µmol/L. Further, in data set [1], the inhibition at 100 µM stood at 26.6%.

Consider `CCCCC1OC(=O)c2cc(NC(=O)c3ccccc3OCCCO[N+](=O)[O-])ccc21` (configuration not stated), for which the concentration in solution in data set [4] (solubility at 5 h) was 580 µM (≈ 248 µg/mL). The Activity in data set [2] came out at 2.18 µmol/L. The inhibition at 100 µM in data set [1] turned out to be 16.7%.

`CCCCC1OC(=O)c2cc(NC(=O)c3ccc(OCCCO[N+](=O)[O-])cc3)ccc21` (configuration not stated) registered a solubility at 5 h in data set [4] of 750 µM (≈ 321 µg/mL). Moreover, the Activity in data set [2] came to 3.88 µmol/L. Besides, the inhibition at 100 µM in data set [1] turned out to be 22.8%.

In data set [4], `CCCCC1OC(=O)c2cc(NC(=O)c3cccc(OCCCO[N+](=O)[O-])c3)ccc21` (configuration not stated) displayed a solubility at 5 h of 1060 µM (≈ 454 µg/mL). Further, in data set [2], the Activity was 7.27 µmol/L. Also, the inhibition at 100 µM in data set [1] turned out to be 28.8%.

For `CCCCC1OC(=O)c2cc(NC(=O)c3ccccc3OCCCCO[N+](=O)[O-])ccc21` (configuration not stated), the inhibition at 100 µM in data set [1] was 13.6%.

For `CCCCC1OC(=O)c2cc(NC(=O)c3ccc(OCCCCO[N+](=O)[O-])cc3)ccc21` (configuration not stated), the inhibition at 100 µM in data set [1] worked out at 18.2%.

Consider `CCCCC1OC(=O)c2cc(NC(=O)c3cccc(OCCCCO[N+](=O)[O-])c3)ccc21` (configuration not stated), for which the inhibition at 100 µM in data set [1] turned out to be 21.6%.

In data set [4], `CCCCC1OC(=O)c2ccccc21` (racemic) [RAC-3-N-BUTYLPHTHALIDE] registered a solubility at 5 h of 540 µM (≈ 103 µg/mL). The inhibition at 100 µM in data set [1] came to 15.7%.

Consider `Clc1ccccc1CN1CCc2sccc2C1` [TICLOPIDINE], for which, in data set [1], the inhibition at 100 µM was 26.4%.
